Experimental data from ChEMBL document CHEMBL5236609, “Optimization of 1,2,4-Triazole-3-thiones toward Broad-Spectrum Metallo-β-lactamase Inhibitors Showing Potent Synergistic Activity on VIM- and NDM-1-Producing Clinical Isolates” (J Med Chem, 2022).
In brackets after ≈: the same amount, converted by molar mass. Each block holds one compound with its values, some of them ahead of it. Activity calls are given as the source filed them. No cut-off for these calls is given here.

Key:
Escherichia coli [1] = test: Antimicrobial activity against blaNDM-1-producing multidrug-resistant Escherichia coli SI-004 clinical isolate; assay type: functional
Procedure, shortened: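 Broth microdilution per CLSI in cation-supplemented Mueller–Hinton broth with an inoculum of 5×10^4 CFU/well.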

Pseudomonas aeruginosa [2] = test: Antimicrobial activity against blaVIM-2-producing multidrug-resistant Pseudomonas aeruginosa VA-182/00 clinical isolate; assay type: functional
Bacteria [3] = test: Inhibition of bacterial Metallo-beta-lactamase VIM-1 (unknown origin) at 100 uM relative to control
Procedure, shortened: (§1)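 Reporter-substrate assay with purified MBL (1–70 nM final) in 50 mM HEPES pH 7.5 at 30 °C. […] Inhibitor 0.5–1000 μM final. Ki derived from the v0/vi vs [I] slope assuming competitive inhibition, or from a Dixon plot. Ki given when inhibition >70%, otherwise % inhibition at 100 μM. Triplicate.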

[4] = Inhibition of bacterial Metallo-beta-lactamase VIM-4 (unknown origin); parameters: species or system Bacteria; procedure, shortened: as §1
[5] = Inhibition of bacterial Metallo-beta-lactamase NDM-1 (unknown origin); parameters: species or system Bacteria; procedure, shortened: as §1
[6] = Inhibition of bacterial Metallo-beta-lactamase VIM-2 (unknown origin); parameters: species or system Bacteria; procedure, shortened: as §1
[7] = Inhibition of bacterial Metallo-beta-lactamase IMP-1 (unknown origin); parameters: species or system Bacteria; procedure, shortened: as §1
[8] = Inhibition of bacterial Metallo-beta-lactamase VIM-1 (unknown origin); parameters: species or system Bacteria; procedure, shortened: as §1
Bacteria [9] = test: Inhibition of bacterial IMP-1 (unknown origin) expressed in Escherichia coli EXPRESS BL21(DE3) assessed as inhibition constant by measuring rate of substrate hydrolysis at 100 uM by UV-visible spectrophotometry relative to control; procedure, shortened: as §1
[10] = Inhibition of bacterial NDM-1 (unknown origin) expressed in Escherichia coli EXPRESS BL21(DE3) assessed as inhibition constant by measuring rate of substrate hydrolysis by UV-visible spectrophotometry; parameters: species or system Bacteria; procedure, shortened: as §1
Bacteria [11] = test: Competitive inhibition of bacterial VIM-2 (unknown origin) assessed as Zn(II) content by at 48 uM by overnight equilibrium dialysis
Procedure, shortened: (§2)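 VIM-2 or NDM-1 (3 μM final) in 50 mM HEPES pH 7.5 mixed with compound at 0–48 μM. Incubated 1 h on ice, then dialysed overnight at 4 °C against 50 mM HEPES pH 7.5. Zn(II) content measured by atomic absorption at 213.86 nm against a zinc standard curve. Each point averages three samples.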

Pseudomonas aeruginosa [12] = test: Antimicrobial activity against blaVIM-2-producing multidrug-resistant Pseudomonas aeruginosa VA-182/00 clinical isolate assessed as meropenem MIC at 32 ug/ml by broth microdilution method (reference value: 128 ug/ml); assay type: functional; settings: dose 32 µg/ml
Procedure, shortened: (§3)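 Inoculum was 5×10^4 CFU/well. Each inhibitor was present at a fixed 32 μg/mL, and MICs were also taken without inhibitor.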

[13] = Inhibition of bacterial VIM-2 (unknown origin) expressed in Escherichia coli EXPRESS BL21(DE3) assessed as inhibition constant by measuring rate of substrate hydrolysis by UV-visible spectrophotometry; parameters: species or system Bacteria; procedure, shortened: as §1
[14] = Inhibition of bacterial VIM-1 (unknown origin) expressed in Escherichia coli EXPRESS BL21(DE3) assessed as inhibition constant by measuring rate of substrate hydrolysis by UV-visible spectrophotometry; parameters: species or system Bacteria; procedure, shortened: as §1
Bacteria [15] = test: Inhibition of bacterial VIM-2 (unknown origin) assessed as ternary complex formation using 10 uM enzyme concentration at 50 uM by native MS analysis
Procedure, shortened: (§4)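 Purified VIM-2 or NDM-1 was given 2 mM TCEP and 2 equiv ZnCl2, incubated 1 h, and dialysed overnight into 100 mM ammonium acetate pH 7.5. Enzyme at 10 μM was then incubated 5 min with 50 μM compound. Positive-mode nanoESI on an Orbitrap, scanning m/z 1000–4000. Species assigned from deconvoluted masses.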

Klebsiella pneumoniae [16] = test: Antimicrobial activity against blaVIM-4-producing multidrug-resistant Klebsiella pneumoniae VA-416/02 clinical isolate assessed as meropenem MIC at 32 ug/ml by broth microdilution method (reference value: […] ug/ml); assay type: functional; settings: dose 32 µg/ml; procedure, shortened: as §3
[17] = Inhibition of bacterial VIM-4 (unknown origin) expressed in Escherichia coli EXPRESS BL21(DE3) assessed as inhibition constant by measuring rate of substrate hydrolysis by UV-visible spectrophotometry; parameters: species or system Bacteria; procedure, shortened: as §1
Bacteria [18] = test: Inhibition of bacterial NDM-1 (unknown origin) assessed as ternary complex formation using 10 uM enzyme concentration at 50 uM by native MS analysis; procedure, shortened: as §4
Klebsiella pneumoniae [19] = test: Antimicrobial activity against blaVIM-1-producing multidrug-resistant Klebsiella pneumoniae K47-25 clinical isolate assessed as meropenem MIC at 32 ug/ml by broth microdilution method (reference value: […] ug/ml); assay type: functional; settings: dose 32 µg/ml; procedure, shortened: as §3
Bacteria [20] = test: Competitive inhibition of bacterial NDM-1 (unknown origin) assessed as Zn(II) content at 48 uM by overnight equilibrium dialysis; procedure, shortened: as §2
Escherichia coli [21] = test: Antimicrobial activity against blaNDM-1-producing multidrug-resistant Escherichia coli SI-004 clinical isolate assessed as meropenem MIC at 32 ug/ml by broth microdilution method (reference value: 64 ug/ml)
Bacteria [22] = test: Inhibition of bacterial NDM-1 (unknown origin) expressed in Escherichia coli EXPRESS BL21(DE3) assessed as inhibition constant by measuring rate of substrate hydrolysis at 100 uM by UV-visible spectrophotometry relative to control; procedure, shortened: as §1
[23] = target: Insulin-degrading enzyme (Homo sapiens) (UniProt P14735); test: Inhibition of recombinant human IDE using ATTO 655-Cys-Lys-Leu-Val-Phe-Phe-Ala-Glu-Asp-Trp as substrate at 0.4 uM measured after 45 mins by fluorescence assay relative to control
Bacteria [24] = test: Inhibition of bacterial Metallo-beta-lactamase NDM-1 (unknown origin) at 100 uM relative to control; procedure, shortened: as §1

Insulin-degrading enzyme (Homo sapiens), sequence (P14735 whole entry): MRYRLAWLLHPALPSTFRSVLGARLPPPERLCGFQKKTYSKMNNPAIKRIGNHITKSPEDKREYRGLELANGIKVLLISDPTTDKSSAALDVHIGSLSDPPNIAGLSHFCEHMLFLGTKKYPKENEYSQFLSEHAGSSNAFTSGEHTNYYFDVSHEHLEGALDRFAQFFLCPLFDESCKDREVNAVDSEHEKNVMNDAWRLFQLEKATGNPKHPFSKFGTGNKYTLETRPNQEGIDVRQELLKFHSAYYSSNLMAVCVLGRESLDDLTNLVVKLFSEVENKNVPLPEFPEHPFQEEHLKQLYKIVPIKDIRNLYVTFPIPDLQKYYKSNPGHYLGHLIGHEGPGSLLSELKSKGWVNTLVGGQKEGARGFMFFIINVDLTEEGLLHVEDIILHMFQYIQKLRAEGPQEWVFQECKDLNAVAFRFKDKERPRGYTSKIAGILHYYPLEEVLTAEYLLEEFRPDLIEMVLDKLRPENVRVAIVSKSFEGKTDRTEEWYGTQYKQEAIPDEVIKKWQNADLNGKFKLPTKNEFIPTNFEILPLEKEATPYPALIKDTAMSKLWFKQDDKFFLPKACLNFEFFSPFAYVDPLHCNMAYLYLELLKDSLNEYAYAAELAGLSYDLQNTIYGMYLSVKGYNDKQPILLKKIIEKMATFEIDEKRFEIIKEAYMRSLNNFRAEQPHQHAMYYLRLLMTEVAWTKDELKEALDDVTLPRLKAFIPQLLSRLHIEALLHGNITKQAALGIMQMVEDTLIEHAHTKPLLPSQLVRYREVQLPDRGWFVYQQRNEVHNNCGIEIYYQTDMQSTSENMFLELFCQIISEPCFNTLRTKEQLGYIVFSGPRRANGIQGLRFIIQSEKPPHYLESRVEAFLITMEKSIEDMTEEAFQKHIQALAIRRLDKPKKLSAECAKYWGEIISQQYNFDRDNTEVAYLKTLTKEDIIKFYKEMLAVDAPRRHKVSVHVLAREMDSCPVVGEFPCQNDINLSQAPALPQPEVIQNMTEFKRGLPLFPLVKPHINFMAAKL

SMILES: C[C@@H](O)[C@H]1C(=O)N2C(C(=O)O)=C(S[C@@H]3CN[C@H](C(=O)N(C)C)C3)[C@H](C)[C@H]12 [MEROPENEM]
MIC (Escherichia coli [1]): 64 µg/mL (≈ 167 µM)
MIC (Pseudomonas aeruginosa [2]): 128 µg/mL (≈ 334 µM)

inhibition (Bacteria [3]): 57%
Ki [4]: 1130 nM
Ki [5]: Not Active
Ki [6]: 2810 nM
Ki [7]: Not Active
Ki [8]: 13900 nM
SMILES: O=C(O)CCCCn1c(-c2ccccc2)n[nH]c1=S

SMILES: O=C(O)[C@H](CCCn1c(-c2ccccc2)n[nH]c1=S)N(Cc1cncs1)Cc1cncs1
inhibition (Bacteria [9]): < 30%
Ki [10]: 28000 nM
inhibition (Bacteria [11]): Active
MIC (Pseudomonas aeruginosa [12]): 128 µg/mL
Ki [13]: 100 nM
Ki [14]: 300 nM
inhibition (Bacteria [15]): Active
MIC (Klebsiella pneumoniae [16]): 1 µg/mL
Ki [17]: 140 nM
inhibition (Bacteria [18]): Active
MIC (Klebsiella pneumoniae [19]): 1 µg/mL
inhibition (Bacteria [20]): Active
MIC (Escherichia coli [21]): 32 µg/mL

SMILES: O=C(O)[C@H](CCCn1c(-c2ccccc2)n[nH]c1=S)N(Cc1cccnc1)Cc1cccnc1
inhibition (Bacteria [9]): < 30%
inhibition (Bacteria [11]): Active
MIC (Pseudomonas aeruginosa [12]): 128 µg/mL
Ki [13]: 420 nM
Ki [14]: 2600 nM
inhibition (Bacteria [15]): Active
inhibition (Bacteria [22]): 67%
MIC (Klebsiella pneumoniae [16]): 1 µg/mL
Ki [17]: 520 nM
inhibition (Bacteria [18]): Active
MIC (Klebsiella pneumoniae [19]): 4 µg/mL
inhibition (Bacteria [20]): Active
MIC (Escherichia coli [21]): 64 µg/mL

SMILES: O=C(C[C@H](Cc1ccc2ccccc2c1)n1cc(CNC(=O)c2ccc(F)cc2)nn1)NO
inhibition [23]: 65%

Ki [4]: 4140 nM
Ki [5]: Not Active
Ki [6]: 6930 nM
Ki [7]: Not Active
SMILES: O=C(Nc1ccccc1)NC(CCCn1c(-c2ccccc2)n[nH]c1=S)C(=O)O (centres undefined)

inhibition (Bacteria [24]): 35%
Ki [4]: 1510 nM
Ki [6]: 1950 nM
Ki [7]: Not Active
Ki [8]: 30800 nM
SMILES: CC(C)(C)OC(=O)N[C@@H](CCCn1c(-c2ccccc2)n[nH]c1=S)C(=O)O
